Source: ChEMBL document CHEMBL3867488 (ACS Med Chem Lett, 2016)

Assays:
[1] = Half life in cynomolgus monkey at 3 mg/kg, iv administered as 10 mins infusion by LC/MS/MS analysis; type: ADME, organism-based, Macaca fascicularis; conditions: in vivo
[2] = Plasma concentration in cynomolgus monkey at 0.3 mg/kg, po qd administered via gavage for 14 days measured after 5 hrs of last-dose by LC/MS/MS analysis; type: ADME, organism-based, Macaca fascicularis
How it was run: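 Cynomolgus monkeys dosed daily for 14 days. On day 14, plasma drug concentration was taken 5 h post-dose. Plasma triglycerides were expressed as % elevation over baseline, with significance tested by ANOVA (p < 0.05).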

[3] = Effect on plasma triglyceride level in cynomolgus monkey at 0.3 mg/kg, po qd administered via gavage for 14 days measured after 24 hrs of last-dose relative to base line; type: ADME, organism-based, Macaca fascicularis; conditions: in vivo
How it was run: (§1)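 Cynomolgus monkeys dosed for 14 days, with groups at 0.1, 0.3 and 1 mg/kg. Plasma triglycerides expressed as percent change over baseline, with significance by ANOVA. Plasma drug exposure sampled 5 h post-dose. ABCG1 induction in blood cells monitored in the same animals.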

[4] = Effect on plasma triglyceride level in cynomolgus monkey at 0.1 mg/kg, po qd administered via gavage for 14 days measured after 24 hrs of last-dose relative to base line; type: ADME, organism-based, Macaca fascicularis; conditions: in vivo; how it was run: as §1
[5] = target: Alpha-1-acid glycoprotein 1 (Homo sapiens, UniProt P02763); assay: Binding affinity to human alpha-1-AGP at 1 uM measured after 4 hrs by equilibrium dialysis method relative to control; type: ADME; conditions: isolated protein, 4 h, 1 µM
Alpha-1-acid glycoprotein 1, sequence (P02763 whole entry): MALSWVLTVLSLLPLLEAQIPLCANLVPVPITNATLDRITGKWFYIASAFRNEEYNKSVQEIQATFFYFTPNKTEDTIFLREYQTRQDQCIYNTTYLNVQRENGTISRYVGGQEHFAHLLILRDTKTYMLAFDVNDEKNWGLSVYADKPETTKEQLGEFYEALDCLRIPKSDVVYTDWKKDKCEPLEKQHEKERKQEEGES

[6] = target: T1, Oxysterols receptor LXR-beta (Homo sapiens) (UniProt P55055); assay: Agonist activity at human LXR-beta expressed in African green monkey CV1 cells measured after 18 to 20 hrs by luciferase reporter gene assay relative to pan agonist 1-(2,4-difluorobenzyl)-2-oxo-6-(4-phenoxyphenyl)-4-(trifluoromethyl)-1,2-dihydropyridine-3-carbonitrile; type: cell-based; conditions: CV-1
T1 sequence (whole entry): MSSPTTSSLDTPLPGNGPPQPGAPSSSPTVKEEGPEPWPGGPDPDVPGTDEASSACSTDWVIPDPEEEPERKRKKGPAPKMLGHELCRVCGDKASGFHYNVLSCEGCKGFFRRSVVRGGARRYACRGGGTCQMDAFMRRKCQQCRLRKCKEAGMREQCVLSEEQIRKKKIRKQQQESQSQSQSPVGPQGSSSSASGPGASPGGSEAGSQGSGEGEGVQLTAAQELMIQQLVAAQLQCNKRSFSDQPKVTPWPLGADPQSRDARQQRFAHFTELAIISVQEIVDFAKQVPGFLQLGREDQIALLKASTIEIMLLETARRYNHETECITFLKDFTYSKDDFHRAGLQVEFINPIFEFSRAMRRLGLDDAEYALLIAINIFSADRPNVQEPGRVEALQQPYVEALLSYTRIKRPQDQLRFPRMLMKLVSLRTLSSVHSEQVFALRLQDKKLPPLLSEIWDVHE

[7] = target: T1, Oxysterols receptor LXR-beta (Homo sapiens); assay: Agonist activity at LXR-beta in human whole blood assessed as ABCA1 gene induction by measuring ABCA1 mRNA level after 4 hrs by SYBR-Green dye-based Q-PCR analysis relative to pan agonist 2-(4-(5-(5-cyano-1-(2,4-difluorobenzyl)-6-oxo-4-(trifluoromethyl)-1,6-dihydropyridin-2-yl)thiophen-2-yl)-3-methylphenyl)acetic acid; type: tissue-based
[8] = target: T2, Oxysterols receptor LXR-beta (Homo sapiens, UniProt P55055); assay: Agonist activity at LXR-beta in human whole blood assessed as ABCA1 gene induction by measuring ABCA1 mRNA level after 4 hrs by SYBR-Green dye-based Q-PCR analysis; type: tissue-based
T2 sequence (P55055 whole entry): T1 sequence (whole entry)

[9] = target: T2, Oxysterols receptor LXR-beta; assay: Agonist activity at human LXR-beta expressed in African green monkey CV1 cells measured after 18 to 20 hrs by luciferase reporter gene assay; type: cell-based, CV-1
[10] = target: T3, Nuclear receptor subfamily 1 group I member 2 (Homo sapiens, UniProt O75469); assay: Agonist activity at human PXR expressed in human HepG2 cells assessed as induction of CYP3A4 measured after 24 hrs by AlamarBlue dye-based luciferase reporter gene assay; type: cell-based
T3 sequence (O75469 whole entry): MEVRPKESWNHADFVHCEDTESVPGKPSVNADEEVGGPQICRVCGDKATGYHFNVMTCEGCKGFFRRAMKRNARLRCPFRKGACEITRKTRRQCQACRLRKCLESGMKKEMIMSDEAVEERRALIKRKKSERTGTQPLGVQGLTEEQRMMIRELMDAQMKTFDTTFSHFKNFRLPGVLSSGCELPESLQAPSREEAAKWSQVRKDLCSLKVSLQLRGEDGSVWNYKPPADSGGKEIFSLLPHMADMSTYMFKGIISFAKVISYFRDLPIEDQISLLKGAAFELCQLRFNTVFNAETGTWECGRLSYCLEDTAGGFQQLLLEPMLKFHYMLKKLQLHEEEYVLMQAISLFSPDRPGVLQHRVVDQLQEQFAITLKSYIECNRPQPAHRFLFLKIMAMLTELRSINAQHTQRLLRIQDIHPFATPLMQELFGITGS

t1/2 [1]: 12 h | concentration at 5 h [2]: 22 nM | Activity [3]: 8% | Activity [4]: 20% | PB [5]: 97.3% | Efficacy [6]: 88% | Efficacy [7]: 26% | EC50 [8]: 9 nM | EC50 [9]: 24 nM | EC50 [10]: 1000 nM
SMILES: CC(C)(O)c1cn(-c2ccc(-c3cc(F)c(CO)c(S(C)(=O)=O)c3)cc2F)c(C(C)(C)c2c(Cl)cccc2Cl)n1 [BMS-852927]
